Measured values published in publication PMC4832855 (Cancer Science, 2016).
“And” between values parts separate entries of the source, which are not always exact repeats. Identical values can stand only once.

Columns and labels:
IR = IR (Homo sapiens, UniProt P06213); experiment: Kinase inhibition profiling at 100 nmol/L; type: biochemical; details: read-out: Inhibition at 100 nmol/L
Jak2 = Jak2 (Homo sapiens, UniProt O60674); experiment: Kinase inhibition profiling at 100 nmol/L; type: biochemical
AurA = AurA (Homo sapiens, UniProt O14965); experiment: Kinase inhibition profiling at 100 nmol/L; type: biochemical
AurB = AurB (Homo sapiens, UniProt Q96GD4); experiment: Kinase inhibition profiling at 100 nmol/L; type: biochemical; details: read-out: Inhibition at 100 nmol/L
[1] = target: fms‐like tyrosine kinase‐1 (Homo sapiens, UniProt P17948); experiment: Kinase inhibition profiling at 100 nmol/L; type: biochemical; details: read-out: Inhibition at 100 nmol/L
[2] = target: fms‐like tyrosine kinase‐3 (Homo sapiens, UniProt P36888); experiment: Kinase inhibition profiling at 100 nmol/L; type: biochemical; details: read-out: Inhibition at 100 nmol/L
[3] = system: human sarcoma cell lines bearing the EWS/FLI‐1 chromosome translocation (TC‐71, SK‐N‐MC, SK‐ES‐1); experiment: Anti-proliferative activity; type: cell-based; details: 72 h
[4] = system: human multiple myeloma cell lines (KMS‐12‐BM, LP‐1, NCI‐H929); experiment: Anti-proliferative activity; type: cell-based; details: 72 h
[5] = system: panel of human malignant cell lines; experiment: Correlation of antiproliferative activity with anti‐IGF‐1 antibody KM1468; type: cell-based; details: range of human malignant cell lines (Fig. S1a)
[6] = system: insulin‐induced tyrosine phosphorylation of IR in HT‐29/GFP cells; experiment: In vitro signal transduction assay; type: cell-based, human; details: 10 nmol/L, 2 hours
Procedure, shortened: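 HT-29/GFP colon cancer cells in culture exposed to test compound, then stimulated with human IGF-1 or human insulin; receptor tyrosine phosphorylation and downstream signalling assessed across a concentration series.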

[7] = system: HT‐29/GFP human colon cancer cells; experiment: Flow cytometric cell cycle analysis; type: cell-based
[8] = system: HT‐29/GFP colon cancer xenograft; experiment: HT-29/GFP xenograft model; type: in vivo, mouse; details: 40 mg/kg orally once daily for 14 days, SCID mice
[9] = system: IGF‐1‐induced tyrosine phosphorylation of IGF‐R in HT‐29/GFP xenograft; experiment: In vivo signal transduction assay; design: species or system mouse; details: 40 mg/kg oral, 2 hours before IGF-1
SCID mice = experiment: Hyperglycemia and hyperinsulinemia in mice; type: in vivo, mouse; details: oral 10, 20, 40, 80 mg/kg
[10] = Pharmacokinetic study in mice, single oral dose; type: in vivo, mouse; details: for Mean area under the plasma concentration–time curve from time 0 to 24 h / Mean maximum plasma concentration: male SCID mice
Procedure, shortened: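 Single oral dose of 2, 10 or 20 mg/kg to male mice; plasma sampled over 0–24 h; Cmax, Tmax, elimination half-life and AUC0–24 reported as mean ± SD, n = 3.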

[11] = Phase I first-in-human study: pharmacokinetics; type: in vivo; details: for half-life / concentration at 1 day / concentration at 28 day / Cmax / Tmax / Vd/F: human, plasma; for Cmax: C max; for Tmax: T max; for Vd/F: VZ/F
[12] = system: patients with advanced solid tumors; experiment: Phase I first-in-human study: pharmacodynamics; type: in vivo
Procedure, shortened: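 Open-label 3+3 dose-escalation/de-escalation study. After a 1-week observation period, the test compound was given orally once daily, continuously, after an overnight fast. On pharmacodynamic sampling days, fasting continued until 2 h post-dose. Plasma glucose and insulin were sampled between days 1 and 29, at pre-dose and at 1, 2 and 24 h post-dose. Only the fasting time points were evaluable.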

[13] = male, SCID, mouse, plasma, po, 20 mg/kg
[14] = po, 37.5 mg/day, patients, oral 37.5 mg/day, Day 1 (n = 7), mean ± SD
[15] = po, 37.5 mg/day, patients, oral 37.5 mg/day, Day 28 (n = 5), mean ± SD
[16] = patients, oral 37.5 mg/day, Day 28 (n = 5), mean ± SD
[17] = patients, oral 50 mg/day, Day 28 (n = 4), mean ± SD
[18] = patients, 37.5 and 50 mg, 1 and 2 h post‐dose

Chain of Jak2 (O60674 whole entry): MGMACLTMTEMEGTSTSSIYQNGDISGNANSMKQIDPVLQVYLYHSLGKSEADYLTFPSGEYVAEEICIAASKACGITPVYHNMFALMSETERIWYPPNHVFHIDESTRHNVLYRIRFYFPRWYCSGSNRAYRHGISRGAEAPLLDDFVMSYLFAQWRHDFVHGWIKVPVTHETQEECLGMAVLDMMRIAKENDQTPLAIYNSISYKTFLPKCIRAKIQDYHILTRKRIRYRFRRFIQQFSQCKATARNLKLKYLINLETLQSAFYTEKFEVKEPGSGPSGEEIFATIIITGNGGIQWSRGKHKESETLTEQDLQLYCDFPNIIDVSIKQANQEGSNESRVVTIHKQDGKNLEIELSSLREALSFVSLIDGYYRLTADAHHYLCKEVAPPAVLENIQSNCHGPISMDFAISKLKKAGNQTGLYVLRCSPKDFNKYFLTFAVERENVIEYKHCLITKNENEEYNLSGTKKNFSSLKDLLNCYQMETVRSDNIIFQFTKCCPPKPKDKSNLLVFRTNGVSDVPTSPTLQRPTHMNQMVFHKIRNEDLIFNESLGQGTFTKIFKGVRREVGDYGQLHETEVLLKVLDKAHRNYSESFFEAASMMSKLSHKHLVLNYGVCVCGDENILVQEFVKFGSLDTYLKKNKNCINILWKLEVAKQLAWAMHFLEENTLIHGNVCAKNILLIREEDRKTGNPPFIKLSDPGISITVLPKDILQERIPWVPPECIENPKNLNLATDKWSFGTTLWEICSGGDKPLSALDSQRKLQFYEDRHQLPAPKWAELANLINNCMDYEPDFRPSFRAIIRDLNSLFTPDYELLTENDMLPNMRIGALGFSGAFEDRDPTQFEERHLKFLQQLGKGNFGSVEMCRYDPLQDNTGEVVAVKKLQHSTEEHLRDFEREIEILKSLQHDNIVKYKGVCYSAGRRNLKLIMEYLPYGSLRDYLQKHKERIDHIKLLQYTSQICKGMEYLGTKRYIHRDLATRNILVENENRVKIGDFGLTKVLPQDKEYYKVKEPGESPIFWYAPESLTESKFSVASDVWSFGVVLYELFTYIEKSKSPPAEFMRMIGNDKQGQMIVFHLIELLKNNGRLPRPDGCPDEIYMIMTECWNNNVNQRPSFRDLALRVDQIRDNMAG
Chain of AurA (O14965 whole entry): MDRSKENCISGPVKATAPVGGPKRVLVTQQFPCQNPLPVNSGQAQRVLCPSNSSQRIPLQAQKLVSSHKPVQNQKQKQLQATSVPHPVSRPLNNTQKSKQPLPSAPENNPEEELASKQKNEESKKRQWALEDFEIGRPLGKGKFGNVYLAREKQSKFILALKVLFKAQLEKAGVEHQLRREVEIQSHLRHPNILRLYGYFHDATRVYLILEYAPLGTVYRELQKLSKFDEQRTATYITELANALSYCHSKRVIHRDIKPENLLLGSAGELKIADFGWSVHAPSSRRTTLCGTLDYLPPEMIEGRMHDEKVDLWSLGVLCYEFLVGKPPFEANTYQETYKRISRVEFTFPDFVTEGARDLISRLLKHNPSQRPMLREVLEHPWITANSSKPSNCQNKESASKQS
Chain of fms‐like tyrosine kinase‐3 (P36888 27-993): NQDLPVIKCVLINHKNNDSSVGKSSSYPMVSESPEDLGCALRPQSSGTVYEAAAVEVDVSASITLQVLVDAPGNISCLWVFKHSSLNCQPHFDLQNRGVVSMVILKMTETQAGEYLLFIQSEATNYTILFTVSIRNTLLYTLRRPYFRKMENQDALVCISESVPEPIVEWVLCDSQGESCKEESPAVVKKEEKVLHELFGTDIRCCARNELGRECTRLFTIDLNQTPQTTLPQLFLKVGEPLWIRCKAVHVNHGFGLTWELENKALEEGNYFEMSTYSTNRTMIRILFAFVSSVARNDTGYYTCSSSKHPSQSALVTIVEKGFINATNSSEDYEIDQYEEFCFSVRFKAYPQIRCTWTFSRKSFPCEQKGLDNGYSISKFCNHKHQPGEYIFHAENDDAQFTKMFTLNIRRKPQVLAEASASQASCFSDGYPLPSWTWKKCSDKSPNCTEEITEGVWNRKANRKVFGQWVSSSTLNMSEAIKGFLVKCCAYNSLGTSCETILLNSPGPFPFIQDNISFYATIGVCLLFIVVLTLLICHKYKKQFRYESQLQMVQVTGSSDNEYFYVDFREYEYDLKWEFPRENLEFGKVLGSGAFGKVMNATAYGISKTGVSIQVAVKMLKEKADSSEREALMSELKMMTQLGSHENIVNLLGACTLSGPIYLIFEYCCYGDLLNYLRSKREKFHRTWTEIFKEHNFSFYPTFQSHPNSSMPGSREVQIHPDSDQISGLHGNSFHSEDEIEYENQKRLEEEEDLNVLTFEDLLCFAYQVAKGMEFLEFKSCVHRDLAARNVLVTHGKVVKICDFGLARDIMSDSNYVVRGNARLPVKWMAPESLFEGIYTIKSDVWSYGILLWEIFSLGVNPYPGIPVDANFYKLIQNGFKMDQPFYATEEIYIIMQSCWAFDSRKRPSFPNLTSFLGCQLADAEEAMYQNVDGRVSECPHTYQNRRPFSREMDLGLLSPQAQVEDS
Chain of fms‐like tyrosine kinase‐1 (P17948 27-1338): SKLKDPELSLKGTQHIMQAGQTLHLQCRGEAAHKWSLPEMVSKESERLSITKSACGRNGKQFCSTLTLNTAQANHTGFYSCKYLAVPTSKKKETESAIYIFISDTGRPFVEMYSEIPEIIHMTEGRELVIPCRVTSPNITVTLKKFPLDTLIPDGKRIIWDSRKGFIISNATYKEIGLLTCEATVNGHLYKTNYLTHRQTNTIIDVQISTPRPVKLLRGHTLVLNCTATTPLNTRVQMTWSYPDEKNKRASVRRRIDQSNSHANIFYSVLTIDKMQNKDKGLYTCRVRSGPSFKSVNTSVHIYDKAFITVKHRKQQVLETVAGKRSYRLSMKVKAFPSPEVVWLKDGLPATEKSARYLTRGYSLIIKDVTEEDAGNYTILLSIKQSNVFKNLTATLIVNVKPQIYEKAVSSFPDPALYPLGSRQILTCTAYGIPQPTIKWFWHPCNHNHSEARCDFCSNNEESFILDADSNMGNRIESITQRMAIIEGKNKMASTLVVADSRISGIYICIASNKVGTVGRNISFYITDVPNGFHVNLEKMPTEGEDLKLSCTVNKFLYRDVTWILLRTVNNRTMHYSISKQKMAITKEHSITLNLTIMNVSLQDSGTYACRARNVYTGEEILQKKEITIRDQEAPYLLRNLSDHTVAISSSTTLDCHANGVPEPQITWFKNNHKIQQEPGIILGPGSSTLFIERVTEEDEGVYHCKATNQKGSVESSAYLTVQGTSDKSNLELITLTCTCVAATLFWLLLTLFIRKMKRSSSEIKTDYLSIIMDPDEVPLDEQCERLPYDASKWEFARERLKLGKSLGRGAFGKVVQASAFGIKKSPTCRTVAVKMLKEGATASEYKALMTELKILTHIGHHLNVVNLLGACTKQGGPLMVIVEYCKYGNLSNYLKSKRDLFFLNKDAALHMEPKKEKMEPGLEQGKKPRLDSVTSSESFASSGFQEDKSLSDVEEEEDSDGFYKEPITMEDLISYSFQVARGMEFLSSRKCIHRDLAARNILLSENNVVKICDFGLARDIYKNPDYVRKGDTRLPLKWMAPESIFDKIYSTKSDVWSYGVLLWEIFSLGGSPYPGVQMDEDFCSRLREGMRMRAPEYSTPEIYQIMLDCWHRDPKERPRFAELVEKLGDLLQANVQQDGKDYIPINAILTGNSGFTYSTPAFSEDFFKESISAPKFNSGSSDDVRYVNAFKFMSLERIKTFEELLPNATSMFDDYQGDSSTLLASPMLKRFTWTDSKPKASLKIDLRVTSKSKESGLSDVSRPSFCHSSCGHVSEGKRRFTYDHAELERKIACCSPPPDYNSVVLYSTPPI
Chain of AurB (Q96GD4 whole entry): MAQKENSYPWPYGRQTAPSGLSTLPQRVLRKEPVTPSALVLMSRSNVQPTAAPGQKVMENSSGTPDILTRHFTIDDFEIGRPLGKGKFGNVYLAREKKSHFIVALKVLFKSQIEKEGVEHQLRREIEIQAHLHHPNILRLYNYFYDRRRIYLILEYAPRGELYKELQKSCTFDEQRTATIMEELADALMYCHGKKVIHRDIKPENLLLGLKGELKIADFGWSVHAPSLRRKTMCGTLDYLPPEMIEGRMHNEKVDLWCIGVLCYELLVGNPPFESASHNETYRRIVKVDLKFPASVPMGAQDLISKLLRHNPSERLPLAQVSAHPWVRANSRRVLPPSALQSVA
Chain of AurB (Q9NQS7 803-916 partner limits assumed): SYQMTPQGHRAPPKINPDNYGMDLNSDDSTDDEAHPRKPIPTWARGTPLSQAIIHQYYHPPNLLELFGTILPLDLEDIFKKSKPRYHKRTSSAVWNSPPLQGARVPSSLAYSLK

With Cc1ccsc1C(=O)Nc1cc(CN2CCN(C(=O)CO)CC2)ccc1/C=C/c1n[nH]c2ccccc12 [KW‐2450] the inhibition at 0.1 µM (IR) was 95.6%, the “Inhibition at 100 nmol/L” value (Jak2; Jak2, 100 nmol/L) was 93.4% and the inhibition at 0.1 µM (Jak2; read-out: Inhibition at 100 nmol/L, Jak2, 100 nmol/L) was greater than 90%. The “Inhibition at 100 nmol/L” value (AurA; AurA, 100 nmol/L) was 99.5%, the inhibition at 0.1 µM (AurA; read-out: Inhibition at 100 nmol/L, AurA, 100 nmol/L) was greater than 90% and the inhibition at 0.1 µM (AurB) was 76.8%. For the same molecule, the inhibition at 0.1 µM [1] was greater than 90%, the inhibition at 0.1 µM [2] was greater than 90% and the GI50 [3] was 3.2 to 11 nM. For the same molecule, the GI50 [4] was 11 to 19 nM, the “Correlation of degree of in vitro inhibition with that induced by anti‐IGF‐1 antibody KM1468” value [5] was “highly correlated” and the “Inhibition of insulin‐induced tyrosine phosphorylation of IR” value [6] was “significant degree of inhibition”. For the same molecule, the Cell cycle distribution ([7]; higher concentrations of 1200 and 2000 nmol/L) was “G1 and G2/M phase accumulations”, the Cell cycle distribution ([7]; lower concentrations of 120 and 400 nmol/L) was “G1 phase accumulation” and the “In vivo growth inhibitory activity” value [8] was “modest in vivo growth inhibitory activity”. For the same molecule, the “Inhibition of in vivo IGF‐1‐induced tyrosine phosphorylation of IGF‐R” value [9] was “inhibited”, the Plasma glucose level (SCID mice) was “elevated levels” and the Plasma insulin level (SCID mice) was “elevated levels”. For the same molecule, the “Mean area under the plasma concentration–time curve from time 0 to 24 h” value (shortened to “Mean area”) ([10]; oral 2 mg/kg) was 136 ng/h/mL, the “Mean maximum plasma concentration” value ([10]; oral 2 mg/kg) was 37.4 ng/mL and the “Mean area” value ([10]; oral 10 mg/kg) was 1320 ng/h/mL. For the same molecule, the “Mean maximum plasma concentration” value ([10]; oral 10 mg/kg) was 568 ng/mL, the “Mean area” value ([10]; oral 20 mg/kg) was 3190 ng/h/mL and the “Mean maximum plasma concentration” value ([10]; oral 20 mg/kg) was 1510 ng/mL. For the same molecule, the Tmax [10, 13] was 0.25 to 1 h, the half-life [10, 13] was 3.71 to 3.99 h and the half-life ([11]; oral, 50 mg, Mean elimination half‐life, range across dose levels and day measured, patients, 37.5 and 50 mg, days 1 and 28) was 9.74 to 13 h. The concentration at 1 day ([11]; po, 37.5 mg/day) was 608 ng/mL, the concentration at 28 day ([11]; po, 37.5 mg/day) was 890 ng/mL and the Cmax [11, 14] was 2330 ± 921 ng/mL. The Cmax [11, 15] was 2370 ± 1010 ng/mL, the Tmax [11, 14] was 2.29 ± 0.95 h and the Tmax [11, 15] was 1.99 ± 1.22 h. It also gave a Vd/F ([11]; po, 37.5 mg/day, patients, oral 37.5 mg/day, Day 1, n = 5, mean ± SD) of 19.6 ± 2.91 L, a Vd/F ([11]; po, 37.5 mg/day, patients, oral 37.5 mg/day, Day 28, n = 4, mean ± SD) of 23.7 ± 3.89 L and a half-life ([11]; po, 37.5 mg/day, t 1/2, patients, oral 37.5 mg/day, Day 1, n = 5, mean ± SD) of 10.1 ± 3.08 h. For the same molecule, the half-life ([11]; po, 37.5 mg/day, t 1/2, patients, oral 37.5 mg/day, Day 28, n = 4, mean ± SD) was 9.74 ± 2.69 h, the concentration at 1 day ([11]; po, 50 mg/day) was 671 ng/mL and the concentration at 28 day ([11]; po, 50 mg/day) was 701 ng/mL. For the same molecule, the “Mean maximum plasma concentration, molar equivalent” value ([11]; patients, 37.5 mg/day, days 1 and 28) was 3385 to 3440 nmol/L, the “Mean elimination half‐life, range across dose levels and day measured” value ([11]; patients, 37.5 and 50 mg, days 1 and 28) was 10 to 13 h and the “C min (trough plasma concentration)” value ([11]; patients, oral 37.5 mg/day, Day 1 (n = 7), mean ± SD) was 608 ± 679 ng/mL. The CL/F ([11]; patients, oral 37.5 mg/day, Day 1, n = 5, mean ± SD) was 1.45 ± 0.53 L/h, the “C min (trough plasma concentration)” value [11, 16] was 890 ± 1173 ng/mL and the CL/F [11, 16] was 1.56 ± 0.88 L/h. The “R, accumulation ratio (AUC0–24 on day 28/AUC0–24 on day 1)” value [11, 16] was 1.57 and 1.57 ± 0.80, the “C min (trough plasma concentration)” value ([11]; patients, oral 50 mg/day, Day 1 (n = 6), mean ± SD) was 671 ± 517 ng/mL and the CL/F ([11]; patients, oral 50 mg/day, Day 1, n = 5, mean ± SD) was 1.48 ± 0.97 L/h. The “C min (trough plasma concentration)” value [11, 17] was 701 ± 462 ng/mL, the CL/F [11, 17] was 1.69 ± 0.47 L/h and the “R, accumulation ratio (AUC0–24 on day 28/AUC0–24 on day 1)” value [11, 17] was 1.27 and 1.27 ± 0.37. The “Patients with insulin values above the upper limit of quantitation (300 μU/mL)” value ([12]; 37.5‐mg cohort) was “five”, the “Patients with insulin values above the upper limit of quantitation (300 μU/mL)” value ([12]; 50‐mg cohort) was “three” and the Fasting glucose [12, 18] was “Elevations in fasting glucose”. For the same molecule, the Fasting insulin [12, 18] was “Elevations”.
